L major viab = Leishmania major promastigote growth inhibition | Leishmania major promastigotes, resazurin fluorescence viability | inhibition, % at 10 µM | hit rate 9% among 200,000 | AID 1063; in the data active means inhibition above about 50%;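 further: promastigotes grown with compound for 44 hours at 28 °C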
T cruzi repl = blocks replication of Trypanosoma cruzi; T. cruzi beta-gal in NIH3T3, luminescence, 90 h; inhibition, % (no concentration beside the values); hit rate 1.4% among 300,000;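 active means mean inhibition across valid replicates above about 55%, limit read from the data; inconclusive means mean below that limit but half or more replicates reach it; inactive means mean below it, under half of replicates reach it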;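 further: signal also drops with host cell toxicity which is not excluded here; 0% = plate median of DMSO wells and 100% = zero luminescence signal; higher percent means less beta-gal luminescence so fewer parasites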
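Incubation – ≥90 h infection period, 3 h prior cell attachment · System – NIH/3T3 fibroblasts plus reporter T. cruzi · Doses – compound pinned at 50 nL/well, DMSO · Read-out basis – percent inhibition of parasite-derived β-gal signal · Signal – luminescent β-galactosidase signal after 60 min lysis · Also added – 5000 T. cruzi trypomastigotes/well · Medium – Low-serum DMEM with 2% FBS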
DTT redox prof = compounds producing H2O2 with reducing agent – biochemical, NIH compound library profiling, artefact control for MLSCN library redox annotation, primary screen | DTT-dependent redox cycling H2O2, phenol red/HRP absorbance; 100% = 100 µM peroxide control, 0% = buffer | activation, % at 10 µM | hit rate 0.03% among 200,000 | AID 878;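 active means activation of at least 50% relative to the plate's high and low controls in the primary single-dose screen; inactive means activation below 50%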;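 further: compound incubated with DTT at 0.8 mM final as the reducing agent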
Hep lipid drop = hepatic lipid droplet formation modulation; hit rate 0.4% among 240,000; AML12 mouse hepatocytes, oleate lipid droplets, BODIPY imaging; inhibition, % at 6.5 µM;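 active means lipid droplet intensity inhibited by at least 50%, with more than 500 cells counted; inconclusive means wells with under 300 cells, treated as cytotoxic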
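Material – AML12 mouse liver cells · Also added – oleate loading, 100 µM · Compound dosing – 6.5 µM single-point dosing · Times – overnight treatment with compound plus oleate · Measured by – fluorescence imaging, 20x objective, two fields per well · Read-out – percent inhibition of filter-corrected integrated lipid droplet intensity per well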
MPTP block = inhibitors of mitochondrial permeability transition pore | hit rate 1.4% among 360,000 | isolated mouse mitochondria, Ca2+ swelling absorbance, 30 min | inhibition, % at 10 µM | AID 602449;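 active means inhibition of 50% or more, scaled per plate between neutral and stimulator controls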;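 further: 0% = DMSO wells given calcium and 100% = 1 mM EGTA wells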
* hit, by the source's call; ? = inconclusive; / = no result shown. The full list was thinned out, with hits kept by preference.

SMILES	L major viab	T cruzi repl	DTT redox prof	Hep lipid drop	MPTP block
Cc1cc(C)c2c(=O)[nH]c(SCC(=O)c3ccc(F)c(C)c3)nc2n1	-4	-6	0	8	0
COC(=O)c1sc(N/N=C/c2ccc(C(C)C)cc2)nc1C	/	64*	/	6	2
CN(c1cccc(NC(=O)c2ccc(N(C)S(=O)(=O)c3ccccc3)cc2)c1)S(C)(=O)=O	62*	14	-1	-2	3
Clc1ccc2nc(C3CCN(Cc4nnnn4C4CCCCC4)CC3)[nH]c2c1	19	25	1	-6	1
Cc1ccc(NC(=O)C(C)N2C(=O)c3ccccc3C2=O)cc1S(=O)(=O)N1CCOCC1 (centres undefined)	-6	/	-2	7	0
N#Cc1ccccc1NC(=O)COC(=O)/C=C/c1ccc(S(=O)(=O)N2CCOCC2)cc1	/	/	/	/	-1
CN(C)CCCCCCCCCCC(=O)/C=N/O	99*	47	1	/	1
C(=N\Nc1nc(Nc2ccccc2)nc(N2CCOCC2)n1)/c1c[nH]c2ccccc12	97*	72*	-5	/	/
Cc1ccc(-n2c(=O)c3c(n4cnnc24)-c2ccccc2CC32CCCCC2)cc1	96*	10	0	-3	19
Cc1cc(C)cc(OCC(=O)Nc2ccccc2N2CCCCC2)c1	-5	19	0	-27	-1
COCC(=O)N1CCC(Oc2ccc(C(=O)NC(C)c3nc(C)sc3C)cc2)CC1 (centres undefined)	/	7	/	-24	-4
O=C1C(Cc2ccc(Br)cc2)SC(=Nc2ccccc2)N1c1ccccc1 (centres undefined)	54*	34	0	-31	0
CC(C)c1ccc2[nH]c(O)c(N=NC(=O)c3cccc(S(=O)(=O)Nc4ccccc4Cl)c3)c2c1	1	41	0	-11	1
Cc1cccc(C)c1C(=O)N[C@@H](Cc1ccccc1)C(=O)O	-1	-17	6	-16	0
CCN(CC)CCNC(=S)Nc1ccc2nc(N3CCN(C)CC3)cc(C)c2c1	/	43	/	-10	-2
COc1ccc(O)c(CN2CC3CCC(CC3)C2)c1	/	/	/	/	-1
COc1ccc(OC)c(NC(=O)c2cccc(S(=O)(=O)N(Cc3ccccc3)c3ccccc3OC)c2)c1	96*	35	0	16	1
Cc1c(C=O)c2ccccn2c1C(=O)c1ccccc1	-8	36	0	5	-3
CC(C)CC(=O)N1CCC(N2CCN(c3ccccc3)CC2)CC1	90*	-12	-4	/	0
OCCN1CN=C(Nc2nc3ccccc3s2)NC1	0	0	-1	6	1
COc1ccc(CN2C(=O)c3cccnc3C2Nc2cc(Cl)ccc2OC)cc1 (centres undefined)	-1	13	-2	-4	-1
COc1ccc2nc(NC(=O)Nc3ccccc3)sc2c1	1	0	0	14	4
Cn1c(=O)oc2cc(S(=O)(=O)NCc3ccco3)ccc21	-10	-2	0	/	-2
Cc1cc(C)c(S(=O)(=O)N2CCCOC2CNC(=O)C(=O)NCCCn2ccnc2)c(C)c1 (centres undefined)	54*	-5	0	-1	-1
C/C(=C\C(=O)c1ccncc1)Nc1ccccc1O	57*	2	3	/	5
SMILES	L major viab	T cruzi repl	DTT redox prof	Hep lipid drop	MPTP block
COc1ccc(-c2cc(C(=O)NNC(=S)NC(=O)c3c(-c4ccccc4)noc3C)[nH]n2)cc1	63*	4	0	-18	9
COc1ccc(OC)c(NS(=O)(=O)c2cc3c4c(c2)CCN4C(=O)CC3)c1	/	5	/	/	-1
O=C(CSc1nnc2c(Cl)cc(Cl)cn12)N1CCN(S(=O)(=O)c2ccccc2)CC1	4	6	3	/	0
O=C(c1ccc(N2CCOCC2)c([N+](=O)[O-])c1)N1CCN(c2ccccc2)CC1	/	/	/	/	0
c1ccc(CSc2ccc(-c3ccccn3)nn2)cc1	17	58*	-1	1	1
Cc1ccccc1OCc1nnc(SCC(=O)Nc2c(C)n(C)n(-c3ccccc3)c2=O)n1-c1ccccc1	59*	1	0	10	-1
COC(=O)C1=C(C)NC=C([N+](=O)[O-])C1c1ccc(OC)cc1 (centres undefined)	1	18	0	-3	3
CCOC(=O)N1CCN(C(=O)c2oc3ccc(S(=O)(=O)N4CCOCC4)cc3c2C)CC1	-7	-2	-1	14	0
CCOC(=O)c1c(-c2ccc(OC)c(OC)c2)csc1NC(=O)C1CCCO1 (centres undefined)	100*	7	-1	-13	4
CCOC(=O)C1(Cc2ccccc2Cl)CCN(C(=O)CCn2ccnc2C)CC1	100*	-1	0	-34	-2
COc1ccc(CNC(=O)C2CCCN(Cc3nc(-c4cccc(C)c4)oc3C)C2)cc1 (centres undefined)	34	56*	0	0	1
CCn1c(C)c(C2=CCN(S(=O)(=O)c3ccc(C)cc3)CC2)c2ccccc21	16	25	0	1	2
CC1(C)OC(=O)C2=C(C[C@@H](C3CCCCC3)O[C@H]2c2ccc(F)cc2)O1	/	/	/	/	1
O=C(NCc1ccccc1F)C1CCCN(S(=O)(=O)N2CCOCC2)C1 (centres undefined)	/	-17	/	1	-1
COc1cc(CNCc2cccs2)ccc1OCc1cccs1	100*	17	-4	/	1
Cc1ccc(C(=O)N/N=C\c2ccc([N+](=O)[O-])o2)cn1	/	58*	/	14	1
CC(C)(C)c1ccc(COn2ccnc2)cc1	-5	-8	0	-1	-3
COc1ccc(-n2cc(CN[C@H]3CCCCNC3=O)c(-c3cccc(F)c3)n2)cc1	/	5	/	10	1
O=C(C[n+]1ccc(Cc2ccccc2)cc1)Nc1ccccc1	-10	-8	-1	0	-3
COc1ccc(NC(=O)C(CCS(C)(=O)=O)N2C(=O)c3ccccc3C2=O)cc1 (centres undefined)	-1	-34	0	-2	0
CCc1cc(C(=O)N2CCCC(Nc3ccc(F)c(F)c3)C2)n(C)n1 (centres undefined)	/	22	/	-7	-1
O=C(CSCc1cccc(Br)c1)NC1CC1	-4	-20	0	2	-1
COC(CNC(=O)c1ccc(N2CCC3(CC2)OCCO3)c([N+](=O)[O-])c1)OC	60*	-8	0	-7	0
Cc1ccc(NC(=O)C2=C(C(=O)O)CCCC2)cc1F	/	-8	/	-8	-1
COc1ccc(NC(=O)c2cccc(-n3c(C)ccc3C)c2)c(OC)c1	63*	-2	0	-1	0
SMILES	L major viab	T cruzi repl	DTT redox prof	Hep lipid drop	MPTP block
C/C=C(\C)CN1CCC(n2nccc2NC(=O)CCCc2ccccc2)CC1	/	37	/	-75	-1
O=C(c1ccco1)N1CCN(C(=O)c2ccco2)CC1	/	/	/	/	0
O=C(C[C@@H]1C=C[C@H](NS(=O)(=O)c2ccccc2F)[C@@H](CO)O1)NCCCN1CCOCC1	/	/	/	/	12
CCCc1c(CC)c(=N)c2ccccc2n1C	53*	72*	1	1	-1
CC(C)C(OC(=O)c1nsc(Cl)c1Cl)C(=O)NCC1CCCO1 (centres undefined)	/	-7	/	2	1
COc1ccc(C(=O)/C=C/C(=O)N(Cc2ccc3c(c2)OCO3)C(C(=O)NC2CCCCC2)c2ccncc2)c(O)c1 (centres undefined)	55*	5	0	-27	-1
CC(Sc1nc2ccccc2n1C)C(=O)Nc1ccc(N2CCOCC2)cc1 (centres undefined)	4	-9	-1	-2	0

Assay outcomes deposited in PubChem BioAssay by several laboratories.
